Results as given in ChEMBL document CHEMBL4118248, “Small Molecule Proprotein Convertase Subtilisin/Kexin Type 9 (PCSK9) Inhibitors: Hit to Lead Optimization of Systemic Agents” (J Med Chem, 2018).

Key:
[1] = Lipophilicity, log D of the compound by shake flask method; type: physicochemical; settings: octanol/water
Summary of the method: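 LogD measured by the shake-flask method.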

[2] = Apparent permeability in RRCK cells; type: ADME, cell-based, Canis lupus familiaris, MDCKII-LE; settings: dog, MDCK
Summary of the method: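 Passive permeability measured in RRCK cells, a modified Madin-Darby canine kidney line; Papp reported in 10^-6 cm/s.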

[3] = Intrinsic clearance in rat liver microsomes; type: ADME, microsome; settings: read-out: CLH
[4] = Intrinsic clearance in human liver microsomes; type: ADME, microsome; settings: read-out: CLH
[5] = target: 80S Ribosome; test: Binding affinity to 80S ribosome in human HuH7 cells harboring pCMV-truncated human PCSK9 (1 to 152 residues)-proLuc assessed as inhibition of PCSK9 mRNA translation after overnight incubation by luciferase reporter gene assay; type: cell-based; settings: huh-7
Summary of the method: (§1)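 Huh7 cells stably carry human PCSK9 prodomain (aa 1-152) fused to firefly luciferase (aa 2-550) in pcDNA3.1, kept under 900 µg/mL Geneticin. Plated 10,000/well in phenol red-free DMEM/10% FBS and left 4 h, then compound added (top final 20 µM, 0.5% DMSO). Incubated overnight at 37 °C, luminescence read with SteadyGlo.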

[6] = target: Voltage-gated inwardly rectifying potassium channel KCNH2 (Homo sapiens, UniProt Q12809); test: Inhibition of dofetilide binding to human ERG by fluorescence polarization assay
Voltage-gated inwardly rectifying potassium channel KCNH2, sequence (Q12809 whole entry): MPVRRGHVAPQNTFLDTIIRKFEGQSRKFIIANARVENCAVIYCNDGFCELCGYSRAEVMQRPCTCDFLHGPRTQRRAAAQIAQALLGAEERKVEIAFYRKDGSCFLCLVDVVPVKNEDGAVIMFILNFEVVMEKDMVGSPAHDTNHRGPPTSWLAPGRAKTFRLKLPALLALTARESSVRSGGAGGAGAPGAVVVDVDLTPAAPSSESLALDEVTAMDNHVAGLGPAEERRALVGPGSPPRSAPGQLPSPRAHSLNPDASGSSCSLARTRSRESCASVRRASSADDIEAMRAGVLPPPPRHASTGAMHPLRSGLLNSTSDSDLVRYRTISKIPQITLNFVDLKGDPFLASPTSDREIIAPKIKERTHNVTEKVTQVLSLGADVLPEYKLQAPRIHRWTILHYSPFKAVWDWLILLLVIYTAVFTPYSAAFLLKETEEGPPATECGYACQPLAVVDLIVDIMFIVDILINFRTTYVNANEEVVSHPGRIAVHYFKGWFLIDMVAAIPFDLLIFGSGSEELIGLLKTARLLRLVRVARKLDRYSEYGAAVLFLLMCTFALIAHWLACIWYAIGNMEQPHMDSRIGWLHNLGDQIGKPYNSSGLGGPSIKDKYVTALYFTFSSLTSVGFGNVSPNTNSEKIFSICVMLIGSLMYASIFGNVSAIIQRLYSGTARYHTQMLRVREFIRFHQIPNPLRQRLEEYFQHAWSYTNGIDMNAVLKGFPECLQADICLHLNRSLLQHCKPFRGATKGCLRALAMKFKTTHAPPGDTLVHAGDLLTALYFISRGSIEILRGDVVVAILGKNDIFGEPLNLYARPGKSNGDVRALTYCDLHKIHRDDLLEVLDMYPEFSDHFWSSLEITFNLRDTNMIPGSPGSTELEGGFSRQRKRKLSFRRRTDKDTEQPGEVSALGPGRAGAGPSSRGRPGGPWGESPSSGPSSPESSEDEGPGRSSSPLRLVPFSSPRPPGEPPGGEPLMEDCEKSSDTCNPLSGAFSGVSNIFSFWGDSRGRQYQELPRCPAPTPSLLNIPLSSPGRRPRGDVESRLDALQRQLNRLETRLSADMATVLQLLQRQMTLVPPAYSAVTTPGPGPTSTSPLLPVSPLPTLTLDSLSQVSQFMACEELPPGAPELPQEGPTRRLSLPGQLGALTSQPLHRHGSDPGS

[7] = target: CYP2C9 (Homo sapiens, UniProt P11712); test: Inhibition of CYP2C9 (unknown origin) at 3 uM relative to control; type: ADME
CYP2C9, sequence (P11712 whole entry): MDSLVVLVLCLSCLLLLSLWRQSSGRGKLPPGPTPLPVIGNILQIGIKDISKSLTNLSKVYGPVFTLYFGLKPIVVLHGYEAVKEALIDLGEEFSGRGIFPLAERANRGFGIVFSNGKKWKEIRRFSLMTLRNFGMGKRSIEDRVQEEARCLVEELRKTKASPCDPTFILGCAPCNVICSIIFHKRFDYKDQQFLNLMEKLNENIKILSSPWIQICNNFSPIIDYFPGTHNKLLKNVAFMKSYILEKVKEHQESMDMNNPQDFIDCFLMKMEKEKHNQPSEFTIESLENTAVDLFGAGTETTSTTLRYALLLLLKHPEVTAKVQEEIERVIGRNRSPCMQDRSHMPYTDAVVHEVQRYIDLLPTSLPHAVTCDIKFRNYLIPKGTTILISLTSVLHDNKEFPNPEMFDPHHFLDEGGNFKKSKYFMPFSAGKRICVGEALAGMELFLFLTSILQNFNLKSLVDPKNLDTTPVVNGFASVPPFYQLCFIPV
Summary of the method: (§2)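 Inhibition of CYP1A2, 2D6, 2C9 and 3A4 reported as IC50, or as percent inhibition at 3 µM.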

[8] = target: CYP3A4 (Homo sapiens, UniProt P08684); test: Inhibition of CYP3A4 (unknown origin) at 3 uM relative to control; type: ADME; summary of the method: as §2
CYP3A4, sequence (P08684 whole entry): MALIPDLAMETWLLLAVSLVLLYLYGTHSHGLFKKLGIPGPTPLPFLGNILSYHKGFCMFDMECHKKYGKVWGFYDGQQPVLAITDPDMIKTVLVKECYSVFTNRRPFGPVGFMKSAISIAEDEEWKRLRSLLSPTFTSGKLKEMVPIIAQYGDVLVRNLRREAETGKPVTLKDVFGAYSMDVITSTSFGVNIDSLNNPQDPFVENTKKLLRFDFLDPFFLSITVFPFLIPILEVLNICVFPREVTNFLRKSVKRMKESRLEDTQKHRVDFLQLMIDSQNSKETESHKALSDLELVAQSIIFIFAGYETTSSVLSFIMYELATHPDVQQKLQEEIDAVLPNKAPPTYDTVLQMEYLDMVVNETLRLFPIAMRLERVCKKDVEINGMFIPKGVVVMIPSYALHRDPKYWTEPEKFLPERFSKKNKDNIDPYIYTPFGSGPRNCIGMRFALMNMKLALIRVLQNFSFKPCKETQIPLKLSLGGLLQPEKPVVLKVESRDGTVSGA

[9] = target: T1, CYP1A2 (Homo sapiens, UniProt P05177); test: Inhibition of CYP1A2 (unknown origin) at 3 uM relative to control; type: ADME; summary of the method: as §2
T1 sequence (P05177 whole entry): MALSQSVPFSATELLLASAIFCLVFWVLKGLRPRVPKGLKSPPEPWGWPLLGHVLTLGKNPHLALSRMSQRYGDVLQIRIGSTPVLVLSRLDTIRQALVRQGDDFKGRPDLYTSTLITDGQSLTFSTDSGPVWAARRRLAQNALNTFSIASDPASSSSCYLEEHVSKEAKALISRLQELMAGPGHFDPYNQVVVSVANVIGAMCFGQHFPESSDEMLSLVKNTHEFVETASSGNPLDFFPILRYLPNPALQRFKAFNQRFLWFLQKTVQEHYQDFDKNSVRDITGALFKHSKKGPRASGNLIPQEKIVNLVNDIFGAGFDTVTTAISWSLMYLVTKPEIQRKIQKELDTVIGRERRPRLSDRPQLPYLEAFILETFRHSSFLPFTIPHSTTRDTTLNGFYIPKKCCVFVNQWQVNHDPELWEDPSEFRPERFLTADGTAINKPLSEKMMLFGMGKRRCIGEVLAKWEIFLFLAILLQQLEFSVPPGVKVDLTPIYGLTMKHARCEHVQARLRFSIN

[10] = target: CYP2D6 (Homo sapiens, UniProt P10635); test: Inhibition of CYP2D6 (unknown origin) at 3 uM relative to control; type: ADME; summary of the method: as §2
CYP2D6, sequence (P10635 whole entry): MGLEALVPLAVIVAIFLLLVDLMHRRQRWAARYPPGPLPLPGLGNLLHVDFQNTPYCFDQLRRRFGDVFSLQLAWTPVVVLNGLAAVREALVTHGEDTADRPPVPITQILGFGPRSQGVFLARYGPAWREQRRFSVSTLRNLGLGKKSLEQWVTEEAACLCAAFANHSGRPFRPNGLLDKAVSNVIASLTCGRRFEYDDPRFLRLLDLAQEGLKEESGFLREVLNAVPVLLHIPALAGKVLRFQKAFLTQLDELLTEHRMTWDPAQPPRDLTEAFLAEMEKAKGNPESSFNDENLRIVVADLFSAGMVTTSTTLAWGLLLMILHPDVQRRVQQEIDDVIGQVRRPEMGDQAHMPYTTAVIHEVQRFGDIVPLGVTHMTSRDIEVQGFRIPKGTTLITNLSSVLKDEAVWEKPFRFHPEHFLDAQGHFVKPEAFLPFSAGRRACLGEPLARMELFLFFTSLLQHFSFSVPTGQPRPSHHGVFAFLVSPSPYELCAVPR

[11] = target: 80S Ribosome; test: Binding affinity to 80S ribosome in human HuH7 cells assessed as inhibition of PCSK9 mRNA translation after overnight incubation by ELISA; type: cell-based; settings: huh-7
Summary of the method: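 Huh7 cells kept in high-glucose DMEM, 10% BSA-free FBS, 2 mM L-glutamine, pen/strep at 37 °C, 5% CO2. Plated 7,500/well with compound or vehicle and incubated overnight (16-20 h). Secreted PCSK9 in the medium read by AlphaLISA: two antibodies to different mature-PCSK9 epitopes, biotinylated antibody 3 nM final, acceptor beads 10 µg/mL, 0.5 h rt; streptavidin donor beads 40 µg/mL, 1 h rt.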

[12] = tested on: Bone marrow cell; test: Cytotoxicity against rat bone marrow cells assessed as reduction in cell viability after 72 hrs by CellTiter-Glo assay; type: cell-based
[13] = tested on: Rattus norvegicus; test: Toxicity in Crl:CD(SD) rat assessed as single cell necrosis in crypt cells in ileum at 50 mg/kg/day, po daily via gavage for 14 days measured on day 15 post last dose; type: organism-based; settings: in vivo, 336 h
[14] = tested on: Rattus norvegicus; test: Toxicity in Crl:CD(SD) rat assessed as discolored/mottled liver at 50 mg/kg/day, po daily via gavage for 14 days measured on day 15 post last dose; type: organism-based; settings: in vivo, 336 h
Summary of the method: (§3)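 Male rats, 5 per group, given vehicle or compound at 50 mg/kg/day by oral gavage for 14 days. Mortality, clinical signs and hematology monitored throughout. Necropsy on day 15 with microscopy of bone marrow, ileum, duodenum, jejunum and liver. Toxicokinetics at 1, 3, 6 and 24 h post-dose on day 14.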

[15] = tested on: Rattus norvegicus; test: Toxicity in Crl:CD(SD) rat assessed as hepatocyte vacuolation at 50 mg/kg/day, po daily via gavage for 14 days measured on day 15 post last dose; type: organism-based; settings: in vivo, 336 h; summary of the method: as §3
[16] = target: T2, 80S Ribosome (Homo sapiens) (UniProt P08865+P42677+P62753+P15880+P23396+P61247+P62701+P22090+P46782+P62081+P62241+P46781+P46783+P62280+P25398+P62277+P62263+P62841+P62244+P62249+P08708+P62269+P39019+P60866+P63220+P62266+P62847+P62851+P62854+P62979+P62857+P62273+P62861+P39023+P36578+P46777+Q02878+P18124+P62424+P62917+P32969+P27635+P62906+P62913+P30050+P26373+P40429+P50914+P61313+P18621+Q07020+Q02543+P84098+P46778+P35268+P62829+P62750+P83731+P61254+P61353+P46776+P46779+P47914+P62888+P62899+P62910+P49207+P42766+P18077+Q9Y3U8+P83881+P61927+P61513+P63173+P62891+P62945+P05388+P05386); test: Binding affinity to 80S ribosome in human HuH7 cells harboring pCMV-truncated human PCSK9 (1 to 152 residues)-proLuc assessed as inhibition of PCSK9 mRNA translation at 20 uM after overnight incubation by luciferase reporter gene assay relative to control; type: cell-based; settings: Huh-7; summary of the method: as §1
[17] = target: T2, 80S Ribosome (Homo sapiens); test: Binding affinity to 80S ribosome in human HuH7 cells assessed as inhibition of PCSK9 mRNA translation at 20 uM after overnight incubation by ELISA relative to control; type: cell-based; settings: Huh-7

SMILES	logD [1]	Papp [2]	microsomal CLint [3]	microsomal CLint [4]	IC50 [5]	Ki [6]	inhibition at 3 µM [7]	inhibition at 3 µM [8]	inhibition at 3 µM [9]	inhibition at 3 µM [10]	IC50 [11]	IC50 [12]	Activity [13]	Activity [14]	Activity [15]	inhibition [16]	inhibition [17]
COc1ccc(CCC(=O)N(c2nccc3ccccc23)[C@@H]2CCCNC2)cc1	1.1	5.4 ×10⁻⁶ cm/s	> 510 µL/min/mg	20.6 µL/min/mg	2630 nM	13000 nM	< 20%	< 20%	< 20%	< 20%	8370 nM	> 20000 nM					
Cc1cnc2c(c1)nnn2-c1ccc(C(=O)N(c2ncccc2Cl)[C@@H]2CCCNC2)cc1	1.2		16.5 µL/min/mg	8.8 µL/min/mg	410 nM	3300 nM					780 nM	> 19700 nM	Non-Toxic	Toxic	Toxic		
O=C(c1ccc(-c2cnccn2)cc1)N(c1nccc2ccccc12)[C@@H]1CCCNC1	0.7		123 µL/min/mg	11 µL/min/mg	4300 nM	> 40000 nM					9320 nM	> 20000 nM					
O=C(c1ccc(-n2nnc3cccnc32)cc1)N(c1nccc2ccccc12)[C@@H]1CCCNC1	1.4			21.8 µL/min/mg	390 nM	15800 nM					900 nM						
O=C(c1ccc(-n2nnc3cccnc32)cn1)N(c1ncccc1Cl)[C@@H]1CCCNC1	0.3		15.3 µL/min/mg	< 8 µL/min/mg	710 nM	28800 nM					1440 nM	> 12700 nM	Non-Toxic	Toxic			
O=C(c1ccc(-c2cnn3cccnc23)cc1)N(c1nccc2ccccc12)[C@@H]1CCCNC1	1.1		31.2 µL/min/mg	14.5 µL/min/mg	690 nM	5400 nM					1290 nM	1400 nM					
O=C(c1ccc(-c2ccccc2)cc1)N(c1nccc2ccccc12)[C@@H]1CCCNC1	2.5		57.7 µL/min/mg	10.7 µL/min/mg		2200 nM										54%	39%
